Reference: article PMC6097893 (Cell chemical biology, 2018)

Columns and labels:
[1] = tested on: DENV2 NGC E-M196V mutant virus; test: Viral infectivity assay; format: cell-based, dengue virus serotype 2; conditions: versus DENV2 NGC wildtype
Outline: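 DENV2 inoculum in EBSS at MOI 1 pre-incubated with test compound over a concentration series, 45 min at 37 °C. The mixture was added to cell monolayers for 1 h at 37 °C, then washed off with PBS. Inhibitor-free medium was added for 24 h (single cycle). Supernatant yield was titred by plaque assay on BHK-21 cells with CMC overlay, 4.5 days, crystal violet.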

ZIKV PF13-251013-18 = test: Viral infectivity assay; format: cell-based, Zika virus; conditions: read-out: IC90 against ZIKV PF13-251013-18, Vero cells
DENV2 sE Q271E = DENV2 sE Q271E (Dengue virus type 2, UniProt P14340, Q551E); test: Biolayer interferometry, DENV2 sE Q271E; format: binding, dengue virus serotype 2; conditions: versus wildtype sE
DENV2 sE-M196V = DENV2 sE-M196V (Dengue virus type 2, UniProt P14340, M476V); test: Biolayer interferometry, DENV2 sE-M196V; format: binding, dengue virus serotype 2; conditions: versus wildtype sE

For `NC(=O)c1cccc(-c2cc(Nc3ccc(OC(F)(F)F)cc3)ncn2)c1` [GNF-2], the “Sensitivity of DENV2 E-M196V virus to compound” value [1] was “Reduced sensitivity”, the IC90 (ZIKV PF13-251013-18) was 107 µM and the “Effect of Q271E substitution on binding” value (DENV2 sE Q271E) was “affinity comparable to wildtype”. The “Effect of M196V mutation on binding” value (DENV2 sE-M196V) was “more significantly affected”.
